Reference: ChEMBL document CHEMBL1138318, “Synthesis and evaluation of the antiproliferative activities of derivatives of carboxyalkyl isoflavones linked to N-t-Boc-hexylenediamine” (J Med Chem, 2007)

Columns and labels:
A2780 [1] = assay: Inhibition of DNA synthesis in human A2780 cells assessed as ratio of treated to untreated control at 3 uM after 48 hrs by [3H]thymidine incorporation assay; assay type: functional
Procedure, shortened: (§1)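 Single-concentration screen by [3H]-thymidine incorporation into DNA. Test compounds were used at 0.3 µM in C4–2B cells and at 3 µM in 320DM, MLS, A2780, H295R and VSMC cells. Estradiol 17β was used at 30 nM throughout. Values are experimental/control DNA-synthesis ratios, given as means ± SD of 8–16 incubates from 2–4 experiments.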

[2] = Inhibition of DNA synthesis in human 320DM cells assessed as ratio of treated to untreated control at 3 uM after 48 hrs by [3H]thymidine incorporation assay; assay type: functional; procedure, shortened: as §1
[3] = Inhibition of DNA synthesis in human H295R cells assessed as ratio of treated to untreated control at 3 uM after 48 hrs by [3H]thymidine incorporation assay; assay type: functional; procedure, shortened: as §1
LNCaP C4-2B [4] = assay: Inhibition of DNA synthesis in human C4-2B cells assessed as ratio of treated to untreated control at 0.3 uM after 48 hrs by [3H]thymidine incorporation assay; assay type: functional; procedure, shortened: as §1
[5] = Inhibition of DNA synthesis in human VSMC cells assessed as ratio of treated to untreated control at 3 uM after 48 hrs by [3H]thymidine incorporation assay
[6] = Inhibition of DNA synthesis in human MLS cells assessed as ratio of treated to untreated control at 3 uM after 48 hrs by [3H]thymidine incorporation assay; assay type: functional; procedure, shortened: as §1
[7] = Inhibition of DNA synthesis in human H295R cells assessed as ratio of treated to untreated control at 30 nM after 48 hrs by [3H]thymidine incorporation assay; assay type: functional; procedure, shortened: as §1
LNCaP C4-2B [8] = assay: Inhibition of DNA synthesis in human C4-2B cells assessed as ratio of treated to untreated control at 30 nM after 48 hrs by [3H]thymidine incorporation assay; assay type: functional; procedure, shortened: as §1
[9] = Inhibition of DNA synthesis in human VSMC cells assessed as ratio of treated to untreated control at 30 nM after 48 hrs by [3H]thymidine incorporation assay; assay type: cell-based; settings: 0.03 µM; procedure, shortened: as §1
[10] = Stimulation of DNA synthesis in human MLS cells assessed as ratio of treated to untreated control at 300 nM after 48 hrs by [3H]thymidine incorporation assay; assay type: functional
Procedure, shortened: (§2)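 Estradiol-driven proliferation in MLS and 320DM cells, measured by [3H]-thymidine incorporation. Cells were exposed to estradiol at 30 or 300 nM, alone or with compound (0.3 µM) or ICI 182780 (1.1 µM). Values are E/C ratios versus untreated control, given as means ± SD of 8–16 incubates from 2–4 experiments.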

[11] = Inhibition of DNA synthesis in human 320DM cells assessed as ratio of treated to untreated control at 30 nM after 48 hrs by [3H]thymidine incorporation assay; assay type: functional; procedure, shortened: as §1
[12] = Inhibition of DNA synthesis in human MLS cells assessed as ratio of treated to untreated control at 30 nM after 48 hrs by [3H]thymidine incorporation assay; assay type: functional; procedure, shortened: as §1
A2780 [13] = assay: Inhibition of DNA synthesis in human A2780 cells assessed as ratio of treated to untreated control at 30 nM after 48 hrs by [3H]thymidine incorporation assay; assay type: functional; procedure, shortened: as §1
[14] = Stimulation of DNA synthesis in human 320DM cells assessed as ratio of treated to untreated control at 300 nM after 48 hrs by [3H]thymidine incorporation assay; assay type: functional; procedure, shortened: as §2
[15] = Inhibition of DNA synthesis in human MLS cells assessed as ratio of treated to untreated control at 1.1 uM after 48 hrs by [3H]thymidine incorporation assay; assay type: functional
Procedure, shortened: (§3)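 [3H]-thymidine incorporation into DNA in human MLS ovarian or 320DM colon cancer cells; antagonist tested at 1.1 µM alone or with estradiol at 30 nM or 300 nM. Reported as ratio of experimental to control (E/C) DNA synthesis, means ± SD of 8–16 incubates from 2–4 experiments; significance flagged at p < 0.05 and p < 0.01.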

[16] = Inhibition of DNA synthesis in human 320DM cells assessed as ratio of treated to untreated control at 1.1 uM after 48 hrs by [3H]thymidine incorporation assay; assay type: functional; procedure, shortened: as §3
[17] = Inhibition of 30 nM estradiol induced stimulation of DNA synthesis in human MLS cells assessed as ratio of treated to untreated control at 1.1 uM after 48 hrs by [3H]thymidine incorporation assay; assay type: functional; procedure, shortened: as §3
[18] = Inhibition of 30 nM estradiol induced stimulation of DNA synthesis in human 320DM cells assessed as ratio of treated to untreated control at 1.1 uM after 48 hrs by [3H]thymidine incorporation assay; assay type: functional; procedure, shortened: as §3
[19] = Inhibition of 300 nM estradiol induced stimulation of DNA synthesis in human MLS cells assessed as ratio of treated to untreated control at 1.1 uM after 48 hrs by [3H]thymidine incorporation assay; assay type: functional; procedure, shortened: as §3
[20] = Inhibition of 300 nM estradiol induced stimulation of DNA synthesis in human 320DM cells assessed as ratio of treated to untreated control at 1.1 uM after 48 hrs by [3H]thymidine incorporation assay; assay type: functional; procedure, shortened: as §3

## CC(C)(C)OC(=O)NCCCCCCNC(=O)CCCc1oc2cc(O)cc(O)c2c(=O)c1-c1ccc(O)cc1
A2780 [1]
  Ratio: 1.12
[2]
  Ratio: 0.2
[3]
  Ratio: 0.6
LNCaP C4-2B [4]
  Ratio: 0.75
[5]
  Ratio: 0.78

## COc1ccc(-c2c(CCCC(=O)NCCCCCCNC(=O)OC(C)(C)C)oc3cc(O)cc(O)c3c2=O)cc1
A2780 [1]
  Ratio: 0.64
[2]
  Ratio: 0.22
[6]
  Ratio: 0.05
[3]
  Ratio: 0.55
LNCaP C4-2B [4]
  Ratio: 0.41
[5]
  Ratio: 0.74

## C[C@]12CC[C@@H]3c4ccc(O)cc4CC[C@H]3[C@@H]1CC[C@@H]2O [ESTRADIOL]
[7]
  Ratio: 2.1
LNCaP C4-2B [8]
  Ratio: 2.1
[9]
  Ratio: 0.55
[10]
  Ratio: 1.7
[11]
  Ratio: 2.06
[12]
  Ratio: 2.35
A2780 [13]
  Ratio: 1.42
[14]
  Ratio: 1.87

## C[C@]12CC[C@@H]3c4ccc(O)cc4C[C@@H](CCCCCCCCC[S+]([O-])CCCC(F)(F)C(F)(F)F)[C@H]3[C@@H]1CC[C@@H]2O (stereo not given in full) [FULVESTRANT]
[15]
  Ratio: 0.52
[16]
  Ratio: 0.63
[17]
  Ratio: 0.53
[18]
  Ratio: 0.63
[19]
  Ratio: 0.95
[20]
  Ratio: 0.92
